Data set [1] concerns the target T1, Lipopolysaccharide heptosyltransferase 1 (Escherichia coli (strain K12)) (UniProt P24173).
T1 sequence (whole entry): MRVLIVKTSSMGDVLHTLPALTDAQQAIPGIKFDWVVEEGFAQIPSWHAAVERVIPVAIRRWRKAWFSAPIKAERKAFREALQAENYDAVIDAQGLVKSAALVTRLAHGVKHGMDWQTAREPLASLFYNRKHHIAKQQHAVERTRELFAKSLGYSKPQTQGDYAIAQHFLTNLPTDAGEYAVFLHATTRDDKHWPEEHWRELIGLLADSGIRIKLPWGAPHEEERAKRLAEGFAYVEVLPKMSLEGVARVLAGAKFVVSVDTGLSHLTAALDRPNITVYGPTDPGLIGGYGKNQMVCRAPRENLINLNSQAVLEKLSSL
Put plainly: Substrate activity at Escherichia coli Heptosyltransferase I assessed as ADP release at 100 uM using phospho(enol)pyruvate and NADH by pyruvate kinase and LDH based ADP/NADH coupling assay. Put shortly:
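Screening for acceptor-substrate (nucleophile) use by HepI. Each compound replaces the normal Kdo2-Lipid A-type acceptor. ADP-heptose is the heptose donor. Free glucose and galactose and their α- and β-methyl glycosides were screened the same way before the synthesized compounds.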

In data set [2] the target is T1, Lipopolysaccharide heptosyltransferase 1 (Escherichia coli (strain K12)). The data set is described as follows: Inhibition of Escherichia coli Heptosyltransferase I assessed as reduction in ADP release at 1 mM using ODLA and ADP-heptose substrates in presence of phospho(enol)pyruvate and NADH by pyruvate kinase and LDH based ADP/NADH coupling assay.
The target of data set [3] is T2, Lipopolysaccharide heptosyltransferase 1 (Escherichia coli (strain K12), UniProt P24173).
T2 sequence (P24173 whole entry): T1 sequence (whole entry)
The data set is described as follows: Inhibition of Escherichia coli Heptosyltransferase I assessed as reduction in ADP release using ODLA and ADP-heptose substrates in presence of phospho(enol)pyruvate and NADH by pyruvate kinase and LDH based ADP/NADH coupling assay.

Compound in data set [4]: CCCC/C=C/CO[C@@H]1O[C@H](CO)[C@@H](O)[C@H](O)[C@H]1O
Put plainly: Noncompetitive inhibition of Escherichia coli Heptosyltransferase I assessed as reduction in ADP release by measuring ODLA Kcat at 100 uM using ODLA and ADP-heptose substrates in presence of phospho(enol)pyruvate and NADH by pyruvate kinase and LDH dependent ADP/NADH coupling assay based Lineweaver-Burk plot.

Compound in data set [5]: CCCC/C=C/CO[C@@H]1O[C@H](CO)[C@@H](O)[C@H](O)[C@H]1O
The data set is described as follows: Noncompetitive inhibition of Escherichia coli Heptosyltransferase I assessed as reduction in ADP release by measuring ODLA Kcat at 10 uM using ODLA and ADP-heptose substrates in presence of phospho(enol)pyruvate and NADH by pyruvate kinase and LDH dependent ADP/NADH coupling assay based Lineweaver-Burk plot.

Compound in data set [6]: CCCC/C=C/CO[C@@H]1O[C@H](CO)[C@@H](O)[C@H](O)[C@H]1O
The data set is described as follows: Noncompetitive inhibition of Escherichia coli Heptosyltransferase I assessed as reduction in ADP release by measuring ODLA Km at 1000 uM using ODLA and ADP-heptose substrates in presence of phospho(enol)pyruvate and NADH by pyruvate kinase and LDH dependent ADP/NADH coupling assay based Lineweaver-Burk plot.

Compound in data set [7]: CCCC/C=C/CO[C@@H]1O[C@H](CO)[C@@H](O)[C@H](O)[C@H]1O
The data set is described as follows: Noncompetitive mixed type inhibition of Escherichia coli Heptosyltransferase I assessed as reduction in ADP release by measuring ADP-heptose Km at 1000 uM using ODLA and ADP-heptose substrates in presence of phospho(enol)pyruvate and NADH by pyruvate kinase and LDH dependent ADP/NADH coupling assay based Lineweaver-Burk plot.

Compound in data set [8]: CCCC/C=C/CO[C@@H]1O[C@H](CO)[C@@H](O)[C@H](O)[C@H]1O
Put plainly: Noncompetitive mixed type inhibition of Escherichia coli Heptosyltransferase I assessed as reduction in ADP release by measuring ADP-heptose Kcat at 100 uM using ODLA and ADP-heptose substrates in presence of phospho(enol)pyruvate and NADH by pyruvate kinase and LDH dependent ADP/NADH coupling assay based Lineweaver-Burk plot.

Compound in data set [9]: CCCC/C=C/CO[C@@H]1O[C@H](CO)[C@@H](O)[C@H](O)[C@H]1O
The data set is described as follows: Noncompetitive inhibition of Escherichia coli Heptosyltransferase I assessed as reduction in ADP release by measuring ODLA Km at 100 uM using ODLA and ADP-heptose substrates in presence of phospho(enol)pyruvate and NADH by pyruvate kinase and LDH dependent ADP/NADH coupling assay based Lineweaver-Burk plot.

Compound in data set [10]: CCCC/C=C/CO[C@@H]1O[C@H](CO)[C@@H](O)[C@H](O)[C@H]1O
The data set is described as follows: Noncompetitive inhibition of Escherichia coli Heptosyltransferase I assessed as reduction in ADP release by measuring ODLA Km at 10 uM using ODLA and ADP-heptose substrates in presence of phospho(enol)pyruvate and NADH by pyruvate kinase and LDH dependent ADP/NADH coupling assay based Lineweaver-Burk plot.

Compound in data set [11]: CCCC/C=C/CO[C@@H]1O[C@H](CO)[C@@H](O)[C@H](O)[C@H]1O
The data set is described as follows: Noncompetitive mixed type inhibition of Escherichia coli Heptosyltransferase I assessed as reduction in ADP release by measuring ADP-heptose Km at 100 uM using ODLA and ADP-heptose substrates in presence of phospho(enol)pyruvate and NADH by pyruvate kinase and LDH dependent ADP/NADH coupling assay based Lineweaver-Burk plot.

Compound in data set [12]: CCCC/C=C/CO[C@@H]1O[C@H](CO)[C@@H](O)[C@H](O)[C@H]1O
The data set is described as follows: Noncompetitive mixed type inhibition of Escherichia coli Heptosyltransferase I assessed as reduction in ADP release by measuring ADP-heptose Kcat at 10 uM using ODLA and ADP-heptose substrates in presence of phospho(enol)pyruvate and NADH by pyruvate kinase and LDH dependent ADP/NADH coupling assay based Lineweaver-Burk plot.

Compound in data set [13]: CCCC/C=C/CO[C@@H]1O[C@H](CO)[C@@H](O)[C@H](O)[C@H]1O
Put plainly: Noncompetitive mixed type inhibition of Escherichia coli Heptosyltransferase I assessed as reduction in ADP release by measuring ADP-heptose Km at 10 uM using ODLA and ADP-heptose substrates in presence of phospho(enol)pyruvate and NADH by pyruvate kinase and LDH dependent ADP/NADH coupling assay based Lineweaver-Burk plot.

Compound in data set [14]: CCCC/C=C/CO[C@@H]1O[C@H](CO)[C@@H](O)[C@H](O)[C@H]1O
Put plainly: Noncompetitive inhibition of Escherichia coli Heptosyltransferase I assessed as reduction in ADP release by measuring ODLA Kcat at 1000 uM using ODLA and ADP-heptose substrates in presence of phospho(enol)pyruvate and NADH by pyruvate kinase and LDH dependent ADP/NADH coupling assay based Lineweaver-Burk plot.

Compound in data set [15]: CCCC/C=C/CO[C@@H]1O[C@H](CO)[C@@H](O)[C@H](O)[C@H]1O
The data set is described as follows: Noncompetitive mixed type inhibition of Escherichia coli Heptosyltransferase I assessed as reduction in ADP release by measuring ADP-heptose Kcat at 1000 uM using ODLA and ADP-heptose substrates in presence of phospho(enol)pyruvate and NADH by pyruvate kinase and LDH dependent ADP/NADH coupling assay based Lineweaver-Burk plot.

Active and inactive are the calls of the source. The calls are words filed in the database; no cut-off is given here.

What is called inhibition is how much of the control response was suppressed. As usually defined, the Ki is a dissociation constant, usually derived from enzyme kinetics or from competition with a known ligand. A word on the kcat: it is the number of substrate molecules converted per active site and unit of time at saturation. Broadly, the Km is the substrate concentration at which the rate is half of its maximum.

Take `CO[C@@H]1O[C@H](CO)[C@H](O)[C@H](O)[C@H]1O`: in [1], the result was inactive. Also, the inhibition in data set [2] worked out at 7%.

As for `CO[C@H]1O[C@H](CO)[C@@H](O)[C@H](O)[C@H]1O`, the result in data set [1] was inactive. In addition, in data set [3], the Ki stood at 370 µM. Besides, in data set [2], the inhibition turned out to be 27.8%.

`OC[C@H]1OC(O)[C@H](O)[C@@H](O)[C@@H]1O` (stereo partly specified) [DEXTROSE]: the outcome in data set [1] was inactive. In addition, the inhibition constant Ki in data set [3] worked out at 280 µM.

Consider `CCCCCC/C=C/CO[C@H]1O[C@H](CO)[C@@H](O)[C@H](O)[C@H]1O`, for which, in [1], the result was inactive. For the same molecule, the inhibition in [2] turned out to be 16.7%.

For the molecule `CCCCCCCC/C=C/CO[C@@H]1O[C@H](CO)[C@H](O)[C@H](O)[C@H]1O`, the outcome in data set [1] was inactive. Besides, the inhibition in data set [2] was 5%.

On to `C=CCO[C@@H]1O[C@H](CO)[C@H](O)[C@H](O)[C@H]1O`, for which the result in data set [1] was inactive. The inhibition in [2] came to 10%.

Take `CCCC/C=C/CO[C@@H]1O[C@H](CO)[C@@H](O)[C@H](O)[C@H]1O`: the result in data set [1] was inactive. Also, the inhibition constant Ki in data set [3] turned out to be 340 µM. In addition, in data set [2], the inhibition was found to be 29.7%.

With `CCCCCCCC/C=C/CO[C@H]1O[C@H](CO)[C@H](O)[C@H](O)[C@H]1O`, in [1], the result was inactive. In data set [2], the inhibition result was “inactive”.

Turning to `CCCCCCCCO[C@@H]1O[C@H](CO)[C@@H](O)[C@H](O)[C@H]1O`, the outcome in data set [1] was inactive. Besides, the inhibition in data set [2] was 8.3%.

For the molecule `C=CCO[C@@H]1O[C@H](CO)[C@@H](O)[C@H](O)[C@H]1O`, in data set [1], the result was inactive. For the same molecule, the inhibition constant (Ki) in data set [3] is 650 µM. Further, in data set [2], the inhibition turned out to be 19.6%.

For the molecule `CCCCCC/C=C/CO[C@@H]1O[C@H](CO)[C@H](O)[C@H](O)[C@H]1O`, the outcome in data set [1] was inactive. The inhibition in [2] is 6.3%.

Take `CCCCCCCC/C=C/CO[C@@H]1O[C@H](CO)[C@@H](O)[C@H](O)[C@H]1O`: the outcome in data set [1] was inactive. For the same molecule, the Ki in data set [3] was found to be 520 µM. For the same molecule, the inhibition in [2] amounted to 23.4%.

As to `CCCCCC/C=C/CO[C@@H]1O[C@H](CO)[C@@H](O)[C@H](O)[C@H]1O`, in [1], the result was inactive. Moreover, the inhibition in data set [2] came to 4.2%.

Consider `CO[C@H]1O[C@H](CO)[C@H](O)[C@H](O)[C@H]1O`, for which the result in [1] was inactive. In data set [2], the inhibition is 8.8%.

`O=C[C@H](O)[C@@H](O)[C@@H](O)[C@H](O)CO` [GALACTOSE]: the result in [1] was inactive. The Ki in [3] was 500 µM. Besides, the inhibition in data set [2] is 28.5%.

In the case of `CCCCC/C=C/CO[C@@H]1O[C@H](CO)[C@H](O)[C@H](O)[C@H]1O`, the outcome in [1] was inactive. In [2], the inhibition was 7.8%.

`CCCCCCCC/C=C/CO[C@H]1O[C@H](CO)[C@@H](O)[C@H](O)[C@H]1O`: the outcome in [1] was inactive. Also, the inhibition entry in data set [2] was “inactive”.

On to `CCCC/C=C/CO[C@@H]1O[C@H](CO)[C@H](O)[C@H](O)[C@H]1O`, for which the outcome in data set [1] was inactive. Besides, the inhibitory constant (Ki) in data set [3] is 570 µM. For the same molecule, the inhibition in data set [2] stood at 22.6%.

In the case of `CCCCC/C=C/CO[C@@H]1O[C@H](CO)[C@@H](O)[C@H](O)[C@H]1O`, the result in data set [1] was inactive. In data set [2], the inhibition was found to be 11.9%.

Consider `CO[C@@H]1O[C@H](CO)[C@@H](O)[C@H](O)[C@H]1O`, for which the result in [1] was inactive. Besides, in [3], the Ki amounted to 680 µM. Moreover, the inhibition in data set [2] is 19.5%.

On to `CCCCCC/C=C/CO[C@H]1O[C@H](CO)[C@H](O)[C@H](O)[C@H]1O`, for which the outcome in [1] was inactive. Also, the inhibition in data set [2] turned out to be 8.8%.

B1: Lipopolysaccharide heptosyltransferase 1 (Escherichia coli (strain K12)), P24173 (protein)
chain: T1 sequence (whole entry)
In the case of B1, the kcat stood at 1.3 s⁻¹ in data set [4]; 1.4 s⁻¹ in [5]; 1.6 s⁻¹ in [8]; 2.8 s⁻¹ in data set [12]; 0.9 s⁻¹ in data set [14]; 0.76 s⁻¹ in data set [15]. Further, the Km turned out to be 65 µM in data set [6]; 38 µM in data set [7]; 108 µM in data set [9]; 114 µM in data set [10]; 135 µM in data set [11]; 277 µM in data set [13].

Values taken from ChEMBL document CHEMBL4184244, “Synthesis, kinetics and inhibition of Escherichia coli Heptosyltransferase I by monosaccharide analogues of Lipid A” (Bioorg Med Chem Lett, 2018).
